Hits are enriched below; roughly 3.6% of the tested compounds scored in any of these assays.
NR3A LBD binder: binders of NR3A ligand-binding domain, primary screen, biophysical, differential scanning fluorimetry, uHTS; Glutamate receptor ionotropic, NMDA 3A (GRIN3A) ligand-binding domain; NR3A LBD differential scanning fluorimetry, Tm shift; 0% = protein alone, 100% = glycine-bound protein; Tm shift relative to glycine control, % at 25 µM; hit rate 2.5% among 340,000;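 active means melting temperature shift of at least 10% of the positive control shift, at one fixed dose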
SENP1 inh: human SENP1 catalytic domain inhibitors, primary screen, biochemical, FRET, uHTS. Sentrin-specific protease 1 (Homo sapiens), Q9P0U3. recombinant SENP1 catalytic domain, CyPet-SUMO1-YPet FRET cleavage. inhibition, % at 10 µM. hit rate 0.21% among 360,000. AID 624204, 2012;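 active means inhibition at least 30% at 10 µM, raw YFP signal under a set limit, fluorescence ratio 0.5 to 1.5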;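 further: 0% = enzyme with DMSO and 100% = no enzyme wells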
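Test system: human SENP1 catalytic domain; medium: Tris pH 8 buffer plus EDTA, NaCl, BME, BSA, NP40, catalase; incubation: 50 min reaction at room temperature; technique: FRET, CFP and YFP emission; controls: no-enzyme low control and enzyme-plus-DMSO high control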
NadD block: inhibitors of S. aureus NadD, primary screen, biochemical, colorimetric, uHTS | AID 602399, 2012 | purified NadD enzyme, colorimetric absorbance read-out | inhibition, % at 20 µM | hit rate 0.78% among 360,000 | Nicotinate-nucleotide adenylyltransferase NadD (Staphylococcus aureus N315); in the data active means inhibition above about 26%
UCH37 inh: inhibitors of human UCH37 deubiquitinase, primary screen, biochemical, Ub-AMC cleavage, fluorescence | Ubiquitin carboxyl-terminal hydrolase isozyme L5 (Homo sapiens), Q9Y5K5 | purified proteasome/UCH37 | inhibition, % (concentration not given with the values) | hit rate 0.33% among 330,000;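 active means mean inhibition over replicate wells above about 20%, limit read from the data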;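 further: 0% = compound-free wells with enzyme and 100% = wells lacking proteasome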
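Assay system: Proteasome-bound UCH37. Buffer or medium: pH 7.4 Tris-HCl (50 mM) with ovalbumin, ATP-MgCl2, DTT. Incubation: 30 min preincubation with enzyme, 25 min cleavage at room temperature. Measured by: fluorescence, ex 355 nm, em 460 nm. Read-out basis: percent inhibition. Control set: wells without proteasome as full block, compound-free enzyme plus substrate as uninhibited.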
ATG4B inh: ATG4B protease inhibitors, primary screen, biochemical, fluorescence, uHTS; Cysteine protease ATG4B (Homo sapiens), Q9Y4P1; ATG4B cleavage of LC3-PLA2, NBD-HPC fluorescence, 1 h; inhibition, % at 8.33 µM; hit rate 0.51% among 340,000; in the data active means inhibition above about 40%
Target sequence (Q9Y4P1 whole entry, looked up): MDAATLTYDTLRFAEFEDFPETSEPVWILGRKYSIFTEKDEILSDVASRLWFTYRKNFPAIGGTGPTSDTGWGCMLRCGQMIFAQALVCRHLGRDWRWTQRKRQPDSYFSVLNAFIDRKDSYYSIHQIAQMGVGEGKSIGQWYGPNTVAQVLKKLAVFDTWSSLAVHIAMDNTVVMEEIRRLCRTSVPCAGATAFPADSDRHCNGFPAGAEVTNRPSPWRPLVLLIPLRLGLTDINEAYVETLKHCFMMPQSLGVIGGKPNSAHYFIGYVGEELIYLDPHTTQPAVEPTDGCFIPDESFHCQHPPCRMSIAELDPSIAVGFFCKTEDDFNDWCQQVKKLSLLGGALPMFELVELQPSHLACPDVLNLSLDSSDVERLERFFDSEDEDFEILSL
ATG4B confirm: ATG4B protease inhibitors, retest, confirmation, biochemical, fluorescence, single concentration | shares compounds with ATG4B inh | ATG4B protease fluorescent substrate cleavage assay | inhibition, % at 8.33 µM | hit rate 92% among 320; in the data active means inhibition above about 39%
PLA2 counter: PLA2 enzyme inhibition, counter-screen for ATG4B inhibitor project, biochemical, single concentration, uHTS hits | inhibition, % at 8.33 µM | AID 588402, 2011 | purified PLA2, NBD-C6-HPC fluorescence, 45 min | shares compounds with ATG4B inh | hit rate 66% among 1,600; in the data active means inhibition above about 50%
Target sequence (P04054 whole entry, looked up): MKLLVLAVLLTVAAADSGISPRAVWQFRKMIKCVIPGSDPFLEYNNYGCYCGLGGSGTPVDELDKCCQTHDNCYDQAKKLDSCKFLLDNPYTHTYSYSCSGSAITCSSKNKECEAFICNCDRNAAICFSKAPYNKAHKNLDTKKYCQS
The depositor's hits bear a star; . = no result shown.

SMILES	NR3A LBD binder	SENP1 inh	NadD block	UCH37 inh	ATG4B inh	PLA2 counter	others
CCNc1nc(N)nc(-c2cc(Cl)ccc2O)n1	-20	-21	-6	-73	20	.
CC(Oc1ccc(Cl)cc1Cl)C(=O)NN=C1CCCc2ccccc21 (configuration not stated)	.	.	.	4	.	.
O=C(c1ccc(Cn2c(=S)[nH]c3ccccc3c2=O)cc1)N1CCN(c2ccccn2)CC1	0	2	9	0	47*	66*
Cn1cc(C=Nn2cnc3sc4c(c3c2=O)CCCC4)c2ccccc21	.	.	.	2	.	.
CCOC(=O)C1=C(c2ccccc2)NC(N)=NC1c1ccc(OCc2ccc(C(=O)OC)cc2)cc1 (configuration not stated)	2	-4	13	0	46*	53*
CCOC(=O)CC(C)=NNC(=O)CN(c1ccc(Br)cc1)S(=O)(=O)c1ccccc1	.	.	.	5	.	.
O=C(c1ccc(OC2CCN(C/C=C/c3ccc(F)cc3)CC2)cc1)N1CCCC1	0	-2	-2	2	42*	48	ATG4B confirm=64*
COc1ccc(-n2cccc2/C=C2\C(=N)N3N=C(c4ccco4)SC3=NC2=O)cc1	4	9	74*	10	40*	38	ATG4B confirm=49*
COc1cccc(C=NNc2nc(Nc3ccc([N+](=O)[O-])cc3)nc(N3CCCC3)n2)c1O	.	.	.	5	.	.
COc1cccc(OC)c1C(=O)Nc1cccc(-c2nc3ccccc3[nH]2)c1	-2	0	6	4	53*	62*
Cc1nc2c(cc1C(=O)NN=Cc1ccc([N+](=O)[O-])cc1)c(=O)n(C)c(=O)n2C	.	.	.	3	.	.
CCS(=O)(=O)N1Cc2ccccc2CC1C(=O)Nc1nnc(SCc2c(Cl)cccc2Cl)s1 (configuration not stated)	6	-5	25	1	74*	64*
CC(/C=C1\SC(=S)N(C(C(=O)O)C(C)C)C1=O)=C\c1ccccc1 (configuration not stated)	-6	-3	12	9	35	.
COCCCNC(=S)NN=Cc1ccc(O)cc1	.	.	.	5	.	.
COc1ccc(C(=O)/C=C/Nc2ccc([N+](=O)[O-])cc2C)c(OC)c1	7	-24	-6	4	8	.
C/C(N)=C(/C#N)C(=O)CSc1nc2ccccc2c(=O)n1-c1ccc(C)c(Cl)c1	-8	-4	7	-2	47*	49
Cn1c(-c2c(N)n(C3CCCC3)c3nc4ccccc4nc23)nc2ccccc21	9	-23	20	-52	17	.
CCCCCC(=NNC(=O)Nc1ccccc1)c1ccccc1	.	.	.	4	.	.
O=C1N/C(=N\N=C\c2cccnc2)SC1Cc1ccc(SC(F)F)cc1 (configuration not stated)	-15	0	6	.	3	.
O=C(NC(Cc1ccccc1)C(=O)O)OCC1c2ccccc2-c2ccccc21 (configuration not stated)	-3	2	-1	6	44*	63*
CCNc1nc(NCC)nc(NN=Cc2ccc([N+](=O)[O-])o2)n1	.	.	.	8	.	.
COc1ccc(C=NOCC(=O)Nc2nc3ccccc3s2)cc1	.	.	.	1	.	.
Cc1ccc(/C=C2\Sc3ccccc3C2=O)s1	4	-67	-6	2	13	.
CC1(C)CC(=O)/C(=C(\O)CCCN2C(=O)c3ccccc3C2=O)C(=NC(C)(C)C)C1	.	.	.	1	.	.
COc1ccc(OC)c(-c2cc(C(=O)NN=Cc3ccc(F)cc3)c3ccccc3n2)c1	.	.	.	-37	.	.
SMILES	NR3A LBD binder	SENP1 inh	NadD block	UCH37 inh	ATG4B inh	PLA2 counter	others
O=C(c1ccc(-n2c(SCc3cc(F)ccc3F)nc3ccccc3c2=O)cc1)N1CCOCC1	-9	1	-11	5	47*	9	ATG4B confirm=63*
COc1ccc2c(c1)oc(=O)c1ccccc12	-3	-1	-4	-165	-7	.
O=C(NN=Cc1ccccn1)C1CC1	.	.	.	0	.	.
Cc1cccc(C)c1N1CCN(S(=O)(=O)c2ccc(F)cc2)CC1	-1	-15	2	3	51*	62*
CCCc1nc2sc3c(c2c(=O)n1NC(=O)c1ccco1)CC(C)(C)OC3	-1	3	-3	2	3	.
CN1/C(=C\C(=O)CSc2nnc(NCc3ccccc3)s2)C(C)(C)c2ccccc21	-4	-11	7	-1	42*	38
CCCCCCCCCCCCCCC(O)C[N+](C)(CCO)CCO (configuration not stated)	-2	1	5	.	43*	42	ATG4B confirm=64*
O=C(Nc1cccc(N=Cc2cc(Cl)cc(Br)c2O)c1)c1ccco1	8	-28	20	2	66*	56*
CC(C)COc1ccc(CNC(=S)NCc2ccccc2)cc1	5	-1	-7	1	64*	76*
O=S(=O)(Nc1cc2nc3ccccc3nc2n1Cc1ccccc1)c1ccc(Cl)cc1	12*	-28	24	-69	45*	32
Nc1ncc(Br)cc1S(=O)(=O)Nc1cc(C(F)(F)F)cc(C(F)(F)F)c1	9	1	-3	.	57*	47	ATG4B confirm=56*
C[C@@H]1CN([C@@H](C)CO)C(=O)c2cc(NC(=O)CCC(F)(F)F)ccc2O[C@H]1CN(C)Cc1ccc(Cl)c(Cl)c1	0	1	-1	6	-6	.
COCCn1c(SCc2cc(C(C)=O)ccc2OC)nc2cc(Cl)ccc2c1=O	4	2	-6	-1	63*	63*
C=CCn1c(SCc2cc(C(C)=O)ccc2OCC)nc2ccccc2c1=O	1	3	-6	-2	50*	29	ATG4B confirm=52*
O=S(=O)(NCc1ccccc1)c1ccc(Cl)cc1	-4	4	-2	1	-8	.
CCc1ccc(N2C(=O)CN(Cc3cccs3)C2=S)cc1	-2	1	-6	-1	65*	81*
COc1ccc(OC)c(-c2cc(C(=O)N3CCCc4ccccc43)no2)c1	-9	0	-9	2	47*	31	ATG4B confirm=68*
C/C=C/C=NNC(=O)CN(c1ccc(Br)cc1)S(=O)(=O)c1ccccc1	.	.	.	4	.	.
CON=C(c1nonc1N)N1CCN(c2ccc([N+](=O)[O-])cc2)CC1	.	.	.	3	.	.
C=CCn1c(SCC(=O)c2ccccc2)nnc1-c1cc2ccccc2o1	-11	0	-2	3	62*	62*
CC(CC(=O)Nc1ccc(Cl)cc1C(F)(F)F)=NNC(=O)c1ccccn1	.	.	.	-1	.	.
N#C/C(=C\c1ccc(O)c(O)c1)C(=O)Nc1cccc2ncccc12	-2	-22	86*	.	3	.
CCOc1ccc(C(F)(F)F)cc1NC(=O)COc1ccc(C(F)(F)F)cc1[N+](=O)[O-]	1	2	1	1	-4	.
